We go through one molecule from ChEMBL document CHEMBL2163188, “Discovery of piragliatin--first glucokinase activator studied in type 2 diabetic patients” (J Med Chem, 2012).

Data set [1] concerns Rattus norvegicus. Kind of data set: Hepatic toxicity in Wistar rat assessed as periportal hepatocellular microvesicular lipidosis at 600 mg/kg, po administered as single dose after 5 days by hematoxylin and eosin staining. The class given is organism-based. Also noted: dose 600 mg/kg, route oral. As to conditions: in vivo, 120 h. An outline of the steps:
(§1)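 Male Wistar rats, three per group (vehicle or test compound), given a single oral dose of 300 or 600 mg/kg. Serum triglycerides were measured. Liver sections were stained with H&E and Oil Red O to assess lipidosis.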

Data set [2] has as its system Rattus norvegicus. Kind of data set: Hepatic toxicity in Wistar rat assessed as lipidosis at 250 mg/kg, po qd for 5 days by Oil Red O staining. The class given is organism-based. As to conditions: in vivo, 120 h. Also noted: dose 250 mg/kg, route oral. In a few lines: (§2)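 Five-day rat study with daily oral dosing. Blood glucose was measured on day 3. Hepatic lipidosis was assessed at study end by Oil Red O staining of liver.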

Data set [3] concerns Rattus norvegicus. Kind of data set: Antidiabetic activity in Wistar rat assessed as reduction of glucose level at 250 mg/kg, po qd for 5 days measured in day 3. It counts as functional, organism-based. The arrangement: dose 250 mg/kg. In a few lines:
as §2

Data set [4] deals with Rattus norvegicus. Kind of data set: Hepatic toxicity in Wistar rat assessed as increase in serum triglyceride level at 600 mg/kg, po administered as single dose after 5 days […]. As to conditions: in vivo, 120 h. The arrangement: dose 600 mg/kg, route oral. It counts as organism-based. An outline of the steps: as §1
For data set [5], the system named is Rattus norvegicus. Kind of data set: Hepatic toxicity in Wistar rat assessed as lipidosis at 600 mg/kg, po administered as single dose by Oil Red O staining. The conditions noted are these: in vivo.
The test system of data set [6] is Rattus norvegicus. Put plainly: Antidiabetic activity in Wistar rat assessed as reduction of glucose level at 600 mg/kg, po administered as single dose after 5 days measured on day 3. The arrangement: dose 600 mg/kg. The class given is functional, organism-based.

The source made the active and inactive calls. The calls are words filed in the database; no cut-off is given here.

On to `CS(=O)(=O)c1ccc([C@H](CC2CCCC2)C(=O)Nc2nccs2)cc1`, for which the Activity result with Rattus norvegicus [1] was “Toxic”; in the data set with Rattus norvegicus [2], “Toxic”; with Rattus norvegicus [4], 600%; with Rattus norvegicus [5], “Toxic”. The result in the data set on Rattus norvegicus [3] and with Rattus norvegicus [6] was inactive.
